Assay outcomes: PubChem, several laboratories
STAT3 activator: IL-6 driven STAT3 reporter potentiators, primary screen, U3A cells, luciferase, luminescence, MLSCN library; IL-6 STAT3-luciferase reporter; 100% = signal with IL-6 EC80 alone; activation (% of control), % at 5.6 µM; 190,000 compounds, 0.91% hits;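 active means activation above the screen-wide mean of compound activation plus 3 SD, cut at about 130% in these data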
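Material: STAT1-lacking human U3A cells, STAT3 luciferase reporter | Benchmarks: IL-6-only wells as 100% reference | Probe or stimulus: IL-6 (33 ng/mL) | Timing: Compound 1 h, then IL-6 6 h at 37 °C | Detection: Luminescence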
APP 5'UTR act: activators of APP 5'UTR luciferase reporter, primary screen, SH-SY5Y cells. SH-SY5Y APP 5'UTR luciferase reporter, luminescence; zero percent = DMSO vehicle wells. activation, % at 2 µM. 190,000 compounds, 1% hits;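 active means activation above a set limit, based on mean plus 3 SD of controls, cut at about 140% in these data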
STAT1 inh: STAT1 signaling inhibitors, primary screen, cell-based, HTS, luciferase reporter. 200,000 compounds, 0.35% hits. inhibition, % at 5.5 µM. NIH 3T3 STAT1-luciferase reporter, IFN-gamma, luminescence. AID 920, 2007;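 active means inhibition above a set limit, the mean inhibition across all tested compounds plus 3 SD, cut at about 34% in these data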
STAT1 activator: STAT1 signaling activators, primary screen, cell-based, HTS, luciferase reporter; NIH 3T3 STAT1-luciferase reporter, IFN-gamma, luminescence; 100% = IFN-gamma alone, no compound; activation (% of control), % at 5.5 µM; 200,000 compounds, 2.6% hits; AID 932, 2007;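 active means activation above the screen-wide mean activation plus 3 SD, cut at about 130% in these data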
STAT3 inh-1: IL-6 driven STAT3 reporter inhibitors, primary screen, U3A cells, luciferase, luminescence, MLSCN library | inhibition, % at 5.5 µM | IL-6 STAT3-luciferase reporter; host cell line lacks STAT1 | AID 862, 2007 | 190,000 compounds, 0.89% hits;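 active means inhibition above the mean inhibition across all screened compounds plus 3 SD, cut at about 44% in these data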
NF-kB expr up: activators of NF-kB expression in neurons, primary screen, cell-based, HTS; human neuronal cells, NF-kB reporter expression; stronger effect = higher value; fold change at 12.5 µM; 190,000 compounds, 1.6% hits; AID 1239, 2008; in the data active means fold change above about 3.3
STAT3 inh-2: STAT3 reporter inhibitors, retest of hits, confirmation, U3A cells, luciferase, luminescence; AID 1265, 2008; shares compounds with STAT3 inh-1; inhibition, % at 5.7 µM; 1,200 compounds, 45% hits; IL-6 STAT3 luciferase reporter; cell line lacks STAT1;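 active means inhibition above the hit cutoff computed for the primary STAT3 screen, cut at about 44% in these data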
NFkB inh 2: NF-kB reporter inhibitors in human cells, confirmation, counter-screen for STAT3 inhibitor project, cell-based, HEK293T, luciferase, TNF-alpha stimulus; shares compounds with STAT3 inh-1; TNF-alpha induced; inhibition, % at 5.7 µM; 1,200 compounds, 36% hits;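 active means inhibition above the mean of solvent-only control wells plus 3 SD, cutoff set per campaign, cut at about 13% in these data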
STAT1 inh STAT3c: STAT1 reporter inhibitors, IFN-gamma induced, confirmation, counter-screen for STAT3 inhibitor project, cell-based, NIH 3T3, luciferase luminescence; shares compounds with STAT3 inh-1; NIH 3T3 STAT1-luciferase reporter; inhibition, % at 5.7 µM; 1,200 compounds, 27% hits; AID 1317, 2008;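 active means inhibition above the mean plus 3 SD of solvent-only control wells, limit set per screening run, cut at about 16% in these data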
Numbers stand for hits; 0 = inactive; - = no result given. The list is not random: actives were taken first. Their share in the collection is about 5.1%.

SMILES	STAT3 activator	APP 5'UTR act	STAT1 inh	STAT1 activator	STAT3 inh-1	NF-kB expr up	STAT3 inh-2	NFkB inh 2	STAT1 inh STAT3c
O=C(N=Nc1c(O)[nH]c2ccccc12)c1ccc2c(c1)OCO2	0	0	0	0	62	0	0	0	0
O=C(Nc1nsc(-c2ccccc2)n1)c1cccs1	0	149	0	148	45	4.2	0	0	0
CN1CCN(c2ncnc3c2cnn3-c2ccc(Cl)cc2)CC1	0	0	0	0	53	0	0	0	0
CC(=O)N1N=C(c2ccco2)CC1c1ccc(C)cc1 (stereo not drawn)	0	0	0	0	0	0	-	-	-
c1ccc(CCn2nnnc2CN2CCCc3ccccc32)cc1	0	0	0	0	0	0	-	-	-
O=C(CN1CCN(c2ncc(C(F)(F)F)cc2Cl)CC1)NC(=O)NCc1ccccc1	0	0	0	0	0	0	-	-	-
O=C(CCl)Nc1cc(-c2ccccc2)nn1-c1ccccc1	0	0	0	0	48	0	0	0	0
CCOc1ccc(S(=O)(=O)Oc2ccc3ccccc3c2)cc1	0	0	0	0	0	0	-	-	-
COc1cccc(/C=C(/C(=O)OCC(=O)NC2CCCC(C)C2C)c2ccccc2)c1 (stereo not drawn)	0	0	0	0	0	0	-	-	-
CC(=O)Nc1ccc2oc(-c3ccccc3Br)nc2c1	0	162	0	0	48	7.3	0	0	0
Cc1ccc2nc(NC(=O)c3cccs3)sc2c1	0	163	0	129	70	11	0	0	0
COc1ccc(C(=O)CN2C(=O)NC3(CCCCC3)C2=O)cc1OC	0	0	0	0	0	0	-	-	-
COc1ccc(/C=N/OCC(=O)Nc2nc3ccccc3s2)cc1	0	0	0	0	0	0	-	-	-
CC(Nc1cccc2ccccc12)C(=O)N/N=C/c1ccc([N+](=O)[O-])cc1 (stereo not drawn)	0	0	0	0	0	0	-	-	-
COCCCNC(=O)c1ccc(CN2CCc3ccccc3C2)cc1	0	0	0	0	0	0	-	-	-
O=C(CN1CCC(c2nc3ccccc3s2)CC1)NCc1cccs1	0	0	0	0	46	0	0	0	0
Clc1c(CSc2nc3ccccc3o2)nc2ccccn12	0	172	0	137	45	5.5	0	0	0
Cc1cc(/C=N/n2cnnc2)c(C)n1-c1ccc(OCc2ccc(Cl)cc2)cc1	0	0	0	0	77	0	61	18	0
CS(=O)(=O)N1CCC(C(=O)NCc2ccccc2)CC1	0	0	0	0	0	0	-	-	-
C/C(Cc1ccccc1)=N\NC(=O)C1CCCCC1	0	0	0	0	0	0	-	-	-
Cc1ccnc(SCC(=O)Nc2sc3c(c2C#N)CCCC3)n1	0	0	0	0	72	0	57	15	17
Cc1csc(SCC(=O)Nc2sc3c(c2C#N)CCC3)n1	0	0	0	0	0	0	-	-	-
CCCOc1ccc(C(=O)Nc2ccc(Cl)cn2)cc1	0	137	0	0	56	8.6	0	0	0
CCOc1ccccc1OCCNC1CCCC1	0	0	0	0	0	0	-	-	-
Cc1cc(OCC(=O)Nc2ccc3c(c2)OCCO3)cc(C)c1Cl	0	0	0	0	0	0	-	-	-
SMILES	STAT3 activator	APP 5'UTR act	STAT1 inh	STAT1 activator	STAT3 inh-1	NF-kB expr up	STAT3 inh-2	NFkB inh 2	STAT1 inh STAT3c
Cc1ccc2[nH]c3c(c2c1)CN(C(=O)CN1CCN(Cc2ccc4c(c2)OCO4)CC1)CC3	0	0	0	0	0	0	-	-	-
COc1ccc(NC(=O)C2c3cc(OC)c(OC)cc3C(=O)N(C)C2c2cccnc2)cc1OC (stereo not drawn)	0	0	0	0	0	0	-	-	-
CCc1n[nH]c2c1/C(=N\O)CC(c1ccccc1)C2 (stereo not drawn)	0	0	0	0	44	0	0	0	0
O=C(Nc1cccn2ncnc12)c1ccc(Cl)cc1Cl	0	0	0	0	0	0	-	-	-
COc1ccccc1N1CCN(C(=O)C2CCC(Cn3c(=S)[nH]c4ccccc4c3=O)CC2)CC1 (stereo not drawn)	0	0	0	0	0	0	-	-	-
CC1=C(C(=O)OC2CCCCCCC2)C(c2cc3c(cc2Br)OCO3)CC(=O)N1 (stereo not drawn)	0	0	0	0	0	0	-	-	-
CCc1ccc(NC(=O)CN2CCc3ccccc3C2)cc1	0	0	0	0	0	0	-	-	-
CCN1CCN(C(=S)c2ccc(-c3ccccc3)cc2)CC1	0	0	0	0	47	0	0	0	0
O=C(O)c1ccc(CSc2nc3ccccc3o2)cc1	0	0	0	0	0	0	-	-	-
COc1cccc(/C=C/C(=O)Nc2ccc3c(c2)OCCO3)c1OC	0	205	0	0	66	8.6	0	0	0
O=C(Nc1ccc2c(c1)OCCO2)c1ccccc1F	0	146	0	0	52	5.2	0	0	0
COc1ccccc1N1CCN(C(=O)C2CCN(S(=O)(=O)c3ccc(F)cc3)CC2)CC1	-	-	-	-	-	0	-	-	-
C=CCNc1nc2c(c(=O)n(C)c(=O)n2C)n1CCCCCC	0	0	0	0	54	0	64	15	30
O=C(CSc1nnc(NC(=O)C2CCC2)s1)NC1CC1	0	0	0	0	0	0	-	-	-
CC(C)Oc1ccc(C(=O)Nc2nnc(SCC(=O)N3CCOCC3)s2)cc1	0	0	0	0	70	0	74	57	50
N#Cc1c(NC(=O)CSc2ncn[nH]2)sc2c1CCCC2	0	-	0	0	60	0	57	18	0
O=C(COc1ccc2ccccc2c1Br)N1CCN(c2ccccn2)CC1	0	0	0	0	0	0	-	-	-
COC(=O)COc1ccc(S(=O)(=O)NCc2ccncc2)cc1	0	0	0	0	63	0	54	0	19
Cc1nn(C)c(C)c1CN(Cc1nc(CCC(C)C)no1)C(C)C	0	0	0	0	76	0	78	27	20
COc1ccc(-n2c(O)c(C=Nc3ccccc3)c3ccccc3c2=O)cc1	0	0	0	0	0	0	-	-	-
O=C(Nc1cccnc1)c1ccc(CN2CCc3ccccc3C2)cc1	0	0	0	0	47	0	0	0	0
CCOC(=O)c1[nH]c2ccccc2c1NC(=O)CN1CCCCC1	0	0	0	0	0	0	-	-	-
